Activity calls are given as the source filed them. The calls are words filed in the database; no cut-off is given here.
How the values were obtained:
[1] = biological target: Metabotropic glutamate receptor 5 (Rattus norvegicus, UniProt P31424); test: Displacement of [3H]M-MPEP from mGluR5 in Sprague-Dawley rat cerebrocortical membranes after 60 mins
Liver = test: Intrinsic clearance in human liver microsomes at 2.5 uM assessed per gram of liver; format: ADME, microsome
[2] = biological target: T1, Metabotropic glutamate receptor 5 (Homo sapiens, UniProt P41594); test: Negative allosteric modulation of human mGluR5a expressed in CHO cells assessed as reduction in DHPG-induced cytosolic Ca2+ influx after 10 to 20 mins by fluo-4/AM-dye based fluorometric analysis; format: functional, cell-based
T1 sequence (P41594 whole entry): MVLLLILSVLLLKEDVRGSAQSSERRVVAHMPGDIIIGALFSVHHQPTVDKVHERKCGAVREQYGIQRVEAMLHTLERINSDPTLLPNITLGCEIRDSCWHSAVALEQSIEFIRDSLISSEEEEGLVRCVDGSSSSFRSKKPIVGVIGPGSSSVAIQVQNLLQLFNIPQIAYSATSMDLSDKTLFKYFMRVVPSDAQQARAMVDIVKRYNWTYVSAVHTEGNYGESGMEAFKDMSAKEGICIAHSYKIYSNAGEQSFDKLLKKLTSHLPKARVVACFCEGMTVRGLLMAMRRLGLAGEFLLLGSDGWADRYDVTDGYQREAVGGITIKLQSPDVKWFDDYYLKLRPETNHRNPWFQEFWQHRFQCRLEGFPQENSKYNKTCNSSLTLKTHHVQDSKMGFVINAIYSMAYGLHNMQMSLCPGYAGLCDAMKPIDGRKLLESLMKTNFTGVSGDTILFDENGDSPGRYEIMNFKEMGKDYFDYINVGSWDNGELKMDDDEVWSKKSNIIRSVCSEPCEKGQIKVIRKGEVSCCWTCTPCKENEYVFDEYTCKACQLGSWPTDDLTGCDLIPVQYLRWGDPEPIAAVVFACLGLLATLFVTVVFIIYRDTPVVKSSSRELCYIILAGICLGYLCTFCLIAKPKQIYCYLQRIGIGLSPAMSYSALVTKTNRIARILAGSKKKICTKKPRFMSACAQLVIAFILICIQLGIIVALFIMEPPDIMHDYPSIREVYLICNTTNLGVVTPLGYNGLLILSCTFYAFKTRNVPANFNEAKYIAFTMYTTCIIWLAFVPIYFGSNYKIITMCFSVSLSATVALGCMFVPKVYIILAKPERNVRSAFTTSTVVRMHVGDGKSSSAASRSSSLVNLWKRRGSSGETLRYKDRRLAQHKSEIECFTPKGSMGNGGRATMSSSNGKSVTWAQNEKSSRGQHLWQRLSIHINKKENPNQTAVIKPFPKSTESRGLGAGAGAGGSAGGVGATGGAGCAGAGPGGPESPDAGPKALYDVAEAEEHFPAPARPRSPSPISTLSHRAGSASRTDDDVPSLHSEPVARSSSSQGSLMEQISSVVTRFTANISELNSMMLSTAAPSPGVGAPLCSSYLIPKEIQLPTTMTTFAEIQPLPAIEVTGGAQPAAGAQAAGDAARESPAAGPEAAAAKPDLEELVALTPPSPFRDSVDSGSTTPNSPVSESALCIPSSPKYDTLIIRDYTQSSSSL

Rattus norvegicus [3] = test: Therapeutic index, ratio of MED for effect on spatial learning performance in po dosed Wistar rat by Morris water maze test to MED for anxiolytic activity in Wistar rat by Vogel punished drinking conflict test
Summary of the method: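 Index is the Morris water maze minimum effective dose (oral, given 1 h before the first daily trial, 4 days of 3 trials) divided by the Vogel punished drinking minimum effective dose.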

Rattus norvegicus [4] = test: Therapeutic index, ratio of plasma concentration causing effect on spatial learning performance in po dosed Wistar rat by Morris water maze test to plasma concentration causing anxiolytic activity in Wistar rat by Vogel punished drinking conflict test
Summary of the method: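 Index is the plasma level in rats at 30 mg/kg p.o. in the Morris water maze (sampled after the last trial on Day 4) divided by the plasma level at the Vogel minimum effective dose. Vogel plasma was sampled right after the test.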

MDR1 = test: Apparent inward permeability in MDCK2-MDR1 cells; format: ADME, cell-based, Canis lupus familiaris; details: dog, MDCK-MDR1
[5] = Plasma protein binding in rat; format: ADME, cell-free; details: read-out: PPB (converted)
Cytochrome P450 3A4 = Cytochrome P450 3A4 (Homo sapiens, UniProt P08684); test: Inhibition of CYP3A4 in human liver microsomes; format: ADME
Cytochrome P450 3A4, sequence (P08684 whole entry): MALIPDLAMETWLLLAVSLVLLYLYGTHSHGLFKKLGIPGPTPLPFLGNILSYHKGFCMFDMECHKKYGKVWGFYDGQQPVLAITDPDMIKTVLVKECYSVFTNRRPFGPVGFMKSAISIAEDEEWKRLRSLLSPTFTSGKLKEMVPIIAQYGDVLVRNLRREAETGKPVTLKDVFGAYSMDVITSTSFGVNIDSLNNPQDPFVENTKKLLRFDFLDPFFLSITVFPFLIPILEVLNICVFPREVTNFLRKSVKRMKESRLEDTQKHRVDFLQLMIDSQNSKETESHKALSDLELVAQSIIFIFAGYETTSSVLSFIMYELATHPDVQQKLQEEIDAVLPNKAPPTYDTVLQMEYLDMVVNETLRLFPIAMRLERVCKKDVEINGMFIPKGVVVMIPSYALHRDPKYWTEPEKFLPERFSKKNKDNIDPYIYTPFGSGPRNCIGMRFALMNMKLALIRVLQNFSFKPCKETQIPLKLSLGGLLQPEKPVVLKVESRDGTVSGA

Rattus norvegicus [6] = test: Anxiolytic activity in Wistar rat assessed as increase in water drinking time during punished period at 10 mg/kg, po qd measured after first dosing by Vogel punished drinking conflict test; format: functional, organism-based
Summary of the method: (§1)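 Vogel punished-drinking test in rats after 24 h water deprivation, with 60 s unpunished drinking; oral 10 mg/kg given once daily for 19 days, vehicle group dosed only on Day 19 as first-dose control; plasma sampled right after test; n=10 per group; ANOVA with Duncan post-hoc.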

Rattus norvegicus [7] = test: Anxiolytic activity in Wistar rat assessed as increase in water drinking time during punished period at 10 mg/kg, po qd for 19 days by Vogel punished drinking conflict test; format: functional, organism-based; summary of the method: as §1
Rattus norvegicus [8] = test: Effect on spatial learning performance in po dosed Wistar rat measured as escape latency dosed 1 hr prior to first daily trial by Morris water maze test; format: ADME, organism-based; details: in vivo
Summary of the method: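 Morris water maze with male Harlan-Wistar rats (190–220 g): three trials a day for 4 days, hidden 10 cm platform, video tracking; 30 mg/kg p.o. in Type IV lipid formulation 1 h before first daily trial; plasma taken after last Day 4 trial; 7–17 rats/group.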

[9] = (§2) Toxicity in po dosed Harlan-Wistar rat assessed as decrease in spontaneous locomotor activity photocell-based activity monitor test; format: organism-based; details: Harlan-Wistar, in vivo
Summary of the method: (§3)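 Male Wistar rats were given 0, 10, 30 or 50 mg/kg p.o. Spontaneous locomotor activity (ambulatory movement) was recorded in a photocell-based activity monitor.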

Rattus norvegicus [10] = test: as §2; format: organism-based; details: in vivo; summary of the method: as §3
[11] = Clearance in male Crl:CD(SD) rat at 0.5 mg/kg, iv; format: ADME, organism-based; details: in vivo
[12] = Volume of distribution in male Crl:CD(SD) rat at 0.5 mg/kg, iv; format: ADME, organism-based; details: in vivo
Summary of the method: (§4)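 Single-dose PK: i.v. and oral dosing in Crl:CD(SD) rats and beagle dogs, plus a pilot oral nasogastric study in Cynomolgus monkeys using a Type IV lipid formulation. Rat i.v. vehicle was 80% cosolvent. Monkeys were fasted from 2 h before until 2 h after dosing, n=3 per sex. Rats also received [14C]-labelled compound orally at 50 mg/kg, with total radioactivity followed. Parameters are means; monkey values are medians.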

[13] = Volume of distribution in female Crl:CD(SD) rat at 0.5 mg/kg, iv; format: ADME, organism-based; details: in vivo; summary of the method: as §4
[14] = Volume of distribution in male beagle dog at 0.5 mg/kg, iv administered as infusion; format: ADME, organism-based, Canis lupus familiaris; details: in vivo; summary of the method: as §4
[15] = Volume of distribution in female beagle dog at 0.5 mg/kg, iv administered as infusion; format: ADME, organism-based, Canis lupus familiaris; details: in vivo; summary of the method: as §4
[16] = Terminal elimination half life in male Crl:CD(SD) rat at 0.5 mg/kg, iv; format: ADME, organism-based; details: in vivo, read-out: beta t1/2 (converted); summary of the method: as §4
[17] = Terminal elimination half life in female Crl:CD(SD) rat at 4.5 mg/kg, po; format: ADME, organism-based; details: in vivo, read-out: beta t1/2 (converted); summary of the method: as §4
[18] = Terminal elimination half life in fasted male beagle dog at 1 mg/kg, po; format: ADME, organism-based, Canis lupus familiaris; details: in vivo, read-out: beta t1/2 (converted); summary of the method: as §4
[19] = Terminal elimination half life in fasted male cynomolgus monkey at 9 mg/kg, po administered as single dose; format: ADME, organism-based, Macaca fascicularis; details: in vivo, read-out: beta t1/2 (converted); summary of the method: as §4
[20] = Tmax in male Crl:CD(SD) rat at 4.5 mg/kg, po; format: ADME, organism-based; details: in vivo; summary of the method: as §4
[21] = Tmax in fasted male beagle dog at 1 mg/kg, po; format: ADME, organism-based, Canis lupus familiaris; details: in vivo; summary of the method: as §4
[22] = Tmax in fasted male cynomolgus monkey at 9 mg/kg, po administered as single dose; format: ADME, organism-based, Macaca fascicularis; details: in vivo; summary of the method: as §4
[23] = Cmax in female beagle dog at 0.5 mg/kg, iv administered as infusion; format: ADME, organism-based, Canis lupus familiaris; parameters: dose 0.5 mg/kg, route intravenous; details: in vivo
[24] = Cmax in fasted male cynomolgus monkey at 9 mg/kg, po administered as single dose; format: ADME, organism-based, Macaca fascicularis; parameters: dose 9 mg/kg, route oral; details: in vivo
[25] = Cmax in fasted female cynomolgus monkey at 9 mg/kg, po administered as single dose; format: ADME, organism-based, Macaca fascicularis; parameters: dose 9 mg/kg, route oral; details: in vivo
[26] = AUC in male Crl:CD(SD) rat at 0.5 mg/kg, iv; format: ADME, organism-based; details: in vivo
[27] = AUC in female Crl:CD(SD) rat at 0.5 mg/kg, iv; format: ADME, organism-based; details: in vivo
[28] = AUC in female Crl:CD(SD) rat at 4.5 mg/kg, po; format: ADME, organism-based; details: in vivo
[29] = AUC in female beagle dog at 0.5 mg/kg, iv administered as infusion; format: ADME, organism-based, Canis lupus familiaris; details: in vivo
[30] = AUC in fasted male beagle dog at 1 mg/kg, po; format: ADME, organism-based, Canis lupus familiaris; details: in vivo
[31] = AUC in fasted female beagle dog at 1 mg/kg, po; format: ADME, organism-based, Canis lupus familiaris; details: in vivo
[32] = AUC(0 to 8 hrs) in fasted male cynomolgus monkey at 9 mg/kg, po administered as single dose; format: ADME, organism-based, Macaca fascicularis; parameters: dose 9 mg/kg, time < 6 hr, route oral; details: in vivo
[33] = Plasma concentration in Wistar rat at 0.5 mg/kg, po after 75 mins; format: ADME, organism-based
Summary of the method: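 Plasma levels taken right after the Vogel test (~75 min after oral dose) following single oral doses in lipid-based formulations; data pooled from four experiments; mean±SD.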

[34] = Plasma concentration in Wistar rat at 10 mg/kg, po qd measured after first dosing during Vogel punished drinking conflict test; format: ADME, organism-based; summary of the method: as §1
[35] = biological target: T1, Metabotropic glutamate receptor 5; test: Displacement of [3H]M-MPEP from mGluR5 in female human post mortem parietal cortical tissue after 30 mins by scintillation counting method

Metabotropic glutamate receptor 5 (Rattus norvegicus, UniProt P31424), sequence (P31424 whole entry): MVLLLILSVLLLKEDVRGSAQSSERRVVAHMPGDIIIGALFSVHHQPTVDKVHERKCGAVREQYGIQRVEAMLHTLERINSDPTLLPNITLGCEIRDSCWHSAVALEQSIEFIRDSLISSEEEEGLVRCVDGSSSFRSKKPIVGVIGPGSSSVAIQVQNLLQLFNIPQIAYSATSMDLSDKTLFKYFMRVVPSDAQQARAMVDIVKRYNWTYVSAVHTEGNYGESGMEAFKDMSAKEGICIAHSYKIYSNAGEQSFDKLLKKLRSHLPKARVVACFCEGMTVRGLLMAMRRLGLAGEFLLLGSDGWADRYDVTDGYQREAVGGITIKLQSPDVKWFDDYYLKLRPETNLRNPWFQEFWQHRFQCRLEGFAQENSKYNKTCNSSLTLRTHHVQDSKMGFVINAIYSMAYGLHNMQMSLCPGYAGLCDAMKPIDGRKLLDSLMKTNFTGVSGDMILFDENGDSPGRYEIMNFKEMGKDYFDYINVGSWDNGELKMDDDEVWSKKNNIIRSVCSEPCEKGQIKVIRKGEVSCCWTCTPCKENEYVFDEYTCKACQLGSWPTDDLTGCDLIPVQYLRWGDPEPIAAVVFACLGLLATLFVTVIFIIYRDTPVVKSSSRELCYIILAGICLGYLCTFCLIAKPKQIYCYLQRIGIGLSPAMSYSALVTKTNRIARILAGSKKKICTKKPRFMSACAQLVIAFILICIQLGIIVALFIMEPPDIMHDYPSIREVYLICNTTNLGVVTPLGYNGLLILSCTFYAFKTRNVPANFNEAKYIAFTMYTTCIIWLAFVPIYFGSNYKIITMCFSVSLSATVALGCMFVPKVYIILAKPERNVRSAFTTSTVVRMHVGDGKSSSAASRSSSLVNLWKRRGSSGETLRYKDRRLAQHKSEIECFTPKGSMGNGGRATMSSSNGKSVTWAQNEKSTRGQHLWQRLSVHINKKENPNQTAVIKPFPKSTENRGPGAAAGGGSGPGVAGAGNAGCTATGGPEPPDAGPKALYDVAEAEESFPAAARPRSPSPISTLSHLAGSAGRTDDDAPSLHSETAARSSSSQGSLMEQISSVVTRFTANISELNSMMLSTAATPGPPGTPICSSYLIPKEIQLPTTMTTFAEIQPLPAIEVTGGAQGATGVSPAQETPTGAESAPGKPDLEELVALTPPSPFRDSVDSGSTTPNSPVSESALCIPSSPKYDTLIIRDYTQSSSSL

N#Cc1cccc(S(=O)(=O)c2cnc3cc(F)ccc3c2-c2ccc(Cl)cc2)c1
Ki [1]: 55.3 nM
CLint (Liver): 0.31 mL/min/g
IC50 [2]: 13 nM
TI (Rattus norvegicus [3]): >30
TI (Rattus norvegicus [4]): 28.3
Papp (MDR1): 11.5 ×10⁻⁶ cm/s
fraction unbound [5]: 0.0027
IC50 (Cytochrome P450 3A4): > 10000 nM
Activity (Rattus norvegicus [6]): Active
Activity (Rattus norvegicus [7]): Active
Activity (Rattus norvegicus [8]): Non-Toxic
MED (Rattus norvegicus [8]): > 30 mg/kg
NOAEL [9]: 30 mg/kg
Activity (Rattus norvegicus [10]): Dose-dependent effect
ED50 (Rattus norvegicus [10]): 50 mg/kg
clearance [11]: 27.9 mL/min/kg
Vd [12]: 12.4 L/kg
Vd [13]: 9.6 L/kg
Vd [14]: 8.6 L/kg
Vd [15]: 9.2 L/kg
half-life [16]: 5.13 h
half-life [17]: 6.3 h
half-life [18]: 12.8 h
half-life [19]: 1.4 h
Tmax [20]: 0.75 h
Tmax [21]: 0.75 h
Tmax [22]: 1.7 h
Cmax [23]: 1140 nM
Cmax [24]: 57 nM
Cmax [25]: 33 nM
AUC [26]: 0.707 µM·h
AUC [27]: 1.38 µM·h
AUC [28]: 7.3 µM·h
AUC [29]: 2.22 µM·h
AUC [30]: 1.86 µM·h
AUC [31]: 1.68 µM·h
AUC(0-t) at 6 h [32]: 0.132 µM·h
concentration at 1.25 h [33]: 34.8 nM
concentration at 1 day [34]: 787 nM
Ki [35]: 12.1 nM
